Measured values from ChEMBL document CHEMBL4330096, “Discovery of potent and selective 5-azaindazole inhibitors of leucine-rich repeat kinase 2 (LRRK2) - Part 1” (Bioorg Med Chem Lett, 2019).

Legend:
[1] = target: T1, Serine/threonine-protein kinase BRSK2 (Homo sapiens) (UniProt Q8IWQ3); assay: Inhibition of BRSK2 (unknown origin) at 10 uM relative to control
T1 sequence (whole entry): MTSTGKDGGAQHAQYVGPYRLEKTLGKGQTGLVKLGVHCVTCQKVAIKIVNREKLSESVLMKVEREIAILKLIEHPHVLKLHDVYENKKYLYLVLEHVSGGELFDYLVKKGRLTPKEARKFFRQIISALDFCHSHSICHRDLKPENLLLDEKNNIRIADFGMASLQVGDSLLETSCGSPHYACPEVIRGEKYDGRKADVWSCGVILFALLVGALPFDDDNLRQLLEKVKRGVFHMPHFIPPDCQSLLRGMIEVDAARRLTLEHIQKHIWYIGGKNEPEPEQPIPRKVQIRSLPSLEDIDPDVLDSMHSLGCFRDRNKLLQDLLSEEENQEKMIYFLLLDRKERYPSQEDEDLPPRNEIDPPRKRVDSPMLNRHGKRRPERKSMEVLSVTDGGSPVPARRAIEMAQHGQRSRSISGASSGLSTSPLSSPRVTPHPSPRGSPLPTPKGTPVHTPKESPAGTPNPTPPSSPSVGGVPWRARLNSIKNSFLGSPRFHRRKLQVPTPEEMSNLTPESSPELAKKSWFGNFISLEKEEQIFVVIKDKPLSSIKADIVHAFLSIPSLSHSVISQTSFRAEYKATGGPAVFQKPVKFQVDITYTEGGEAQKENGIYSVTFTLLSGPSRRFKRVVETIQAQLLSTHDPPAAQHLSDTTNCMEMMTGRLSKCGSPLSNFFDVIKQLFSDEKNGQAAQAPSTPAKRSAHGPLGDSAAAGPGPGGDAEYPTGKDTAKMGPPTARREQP
Method in brief: (§1)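 Single-point screen of each compound against a panel of 59 protein kinases, at 1 or 10 μM. The panel data are also summarised as a rescaled geometric mean selectivity score.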

[2] = target: Tyrosine-protein kinase BTK (Homo sapiens) (UniProt Q06187); assay: Inhibition of BTK (unknown origin) at 10 uM relative to control; method in brief: as §1
[3] = target: CDK2/Cyclin A2 (Homo sapiens) (UniProt P24941+P20248); assay: Inhibition of CDK2/cyclinA (unknown origin) at 10 uM relative to control; format: protein-complex assay; method in brief: as §1
[4] = target: Serine/threonine-protein kinase Chk2 (Homo sapiens) (UniProt O96017); assay: Inhibition of CHK2 (unknown origin) at 10 uM relative to control; method in brief: as §1
[5] = target: T2, MAP kinase-activated protein kinase 5 (Homo sapiens) (UniProt Q8IW41); assay: Inhibition of PRAK (unknown origin) at 10 uM relative to control
T2 sequence (whole entry): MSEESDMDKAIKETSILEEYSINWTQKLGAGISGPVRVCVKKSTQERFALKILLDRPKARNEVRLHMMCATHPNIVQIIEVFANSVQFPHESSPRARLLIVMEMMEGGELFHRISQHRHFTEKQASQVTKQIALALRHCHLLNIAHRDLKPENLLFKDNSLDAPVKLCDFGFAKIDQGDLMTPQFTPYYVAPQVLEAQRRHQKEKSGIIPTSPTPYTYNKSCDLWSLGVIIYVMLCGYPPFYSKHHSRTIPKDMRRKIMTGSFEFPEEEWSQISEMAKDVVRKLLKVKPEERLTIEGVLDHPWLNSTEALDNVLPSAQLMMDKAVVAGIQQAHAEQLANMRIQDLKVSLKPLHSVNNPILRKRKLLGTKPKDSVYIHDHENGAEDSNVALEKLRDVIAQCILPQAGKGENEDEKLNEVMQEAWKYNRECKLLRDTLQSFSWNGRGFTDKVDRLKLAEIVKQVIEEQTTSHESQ
Method in brief: (§2)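 Single-concentration screen of each compound against a 59-protein-kinase panel, run at 10 µM or 1 µM. Activity relative to control is shown as a heat map across the panel.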

[6] = target: Ribosomal protein S6 kinase beta-1 (Homo sapiens) (UniProt P23443); assay: Inhibition of S6K1 (unknown origin) at 10 uM relative to control
Method in brief: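 Single-concentration screen across a panel of 59 protein kinases, with each compound tested at one fixed concentration. The read-out is residual kinase activity relative to control. Panel results are also condensed into a rescaled geometric mean (RGM) selectivity score.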

[7] = Stability in mouse liver microsomes assessed as compound turnover rate measured after 30 mins; format: ADME, Microsome; settings: read-out: Drug metabolism
Method in brief: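 In vitro incubation of compound with liver microsomes: human (HLM) for 40 min, mouse (MLM) for 30 min. Reported as % turnover of parent compound.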

[8] = target: Calcium/calmodulin-dependent protein kinase kinase 2 (Homo sapiens) (UniProt Q96RR4); assay: Inhibition of CAMKKb (unknown origin) at 10 uM relative to control; method in brief: as §1
[9] = target: T3, Inhibitor of nuclear factor kappa-B kinase subunit beta (Homo sapiens) (UniProt O14920); assay: Inhibition of IKKb (unknown origin) at 10 uM relative to control; method in brief: as §1
T3 sequence (whole entry): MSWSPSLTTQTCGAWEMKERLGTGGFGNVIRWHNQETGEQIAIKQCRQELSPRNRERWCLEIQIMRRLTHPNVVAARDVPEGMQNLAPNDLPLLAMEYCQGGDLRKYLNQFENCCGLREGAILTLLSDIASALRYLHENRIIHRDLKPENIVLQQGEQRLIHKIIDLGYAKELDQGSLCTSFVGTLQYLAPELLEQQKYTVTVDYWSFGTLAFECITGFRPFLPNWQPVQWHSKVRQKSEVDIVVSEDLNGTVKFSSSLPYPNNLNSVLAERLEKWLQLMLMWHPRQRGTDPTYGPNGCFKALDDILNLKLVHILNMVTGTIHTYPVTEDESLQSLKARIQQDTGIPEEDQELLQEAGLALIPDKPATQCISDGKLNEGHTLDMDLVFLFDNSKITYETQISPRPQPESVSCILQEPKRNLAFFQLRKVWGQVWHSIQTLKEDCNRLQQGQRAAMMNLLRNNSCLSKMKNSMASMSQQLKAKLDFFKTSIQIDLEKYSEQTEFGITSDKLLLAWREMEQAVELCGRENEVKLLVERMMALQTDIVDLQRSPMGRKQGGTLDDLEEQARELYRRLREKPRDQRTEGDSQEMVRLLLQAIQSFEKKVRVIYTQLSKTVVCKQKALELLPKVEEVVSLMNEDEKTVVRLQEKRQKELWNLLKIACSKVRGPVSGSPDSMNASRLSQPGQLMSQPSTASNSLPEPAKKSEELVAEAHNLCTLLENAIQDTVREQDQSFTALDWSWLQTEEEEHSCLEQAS

[10] = target: Insulin receptor-related protein (Homo sapiens) (UniProt P14616); assay: Inhibition of IRR (unknown origin) at 10 uM relative to control; method in brief: as §1
[11] = target: RAC-alpha serine/threonine-protein kinase (Homo sapiens) (UniProt P31749); assay: Inhibition of PKBa (unknown origin) at 10 uM relative to control; method in brief: as §2
[12] = target: Serine/threonine-protein kinase PLK1 (Homo sapiens) (UniProt P53350); assay: Inhibition of PLK1 (unknown origin) at 10 uM relative to control; method in brief: as §2
[13] = target: 3-phosphoinositide-dependent protein kinase 1 (Homo sapiens) (UniProt O15530); assay: Inhibition of PDK1 (unknown origin) at 10 uM relative to control
Chain of 3-phosphoinositide-dependent protein kinase 1 (Homo sapiens) (O15530 whole entry, looked up): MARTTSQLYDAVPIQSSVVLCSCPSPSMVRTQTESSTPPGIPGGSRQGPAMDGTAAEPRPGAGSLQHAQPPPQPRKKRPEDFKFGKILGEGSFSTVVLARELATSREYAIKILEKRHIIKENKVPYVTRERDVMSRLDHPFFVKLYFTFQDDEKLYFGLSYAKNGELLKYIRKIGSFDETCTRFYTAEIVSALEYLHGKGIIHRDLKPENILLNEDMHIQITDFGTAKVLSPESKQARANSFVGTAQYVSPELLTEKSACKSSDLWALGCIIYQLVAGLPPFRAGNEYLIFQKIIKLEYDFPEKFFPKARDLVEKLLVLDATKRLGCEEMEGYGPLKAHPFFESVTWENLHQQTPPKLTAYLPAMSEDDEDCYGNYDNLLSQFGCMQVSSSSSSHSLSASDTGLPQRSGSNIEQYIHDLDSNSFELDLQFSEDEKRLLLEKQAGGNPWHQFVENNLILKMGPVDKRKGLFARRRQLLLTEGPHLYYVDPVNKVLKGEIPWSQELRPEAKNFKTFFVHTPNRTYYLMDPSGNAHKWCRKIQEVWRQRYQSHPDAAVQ

Chain of Tyrosine-protein kinase BTK (Homo sapiens) (Q06187 whole entry): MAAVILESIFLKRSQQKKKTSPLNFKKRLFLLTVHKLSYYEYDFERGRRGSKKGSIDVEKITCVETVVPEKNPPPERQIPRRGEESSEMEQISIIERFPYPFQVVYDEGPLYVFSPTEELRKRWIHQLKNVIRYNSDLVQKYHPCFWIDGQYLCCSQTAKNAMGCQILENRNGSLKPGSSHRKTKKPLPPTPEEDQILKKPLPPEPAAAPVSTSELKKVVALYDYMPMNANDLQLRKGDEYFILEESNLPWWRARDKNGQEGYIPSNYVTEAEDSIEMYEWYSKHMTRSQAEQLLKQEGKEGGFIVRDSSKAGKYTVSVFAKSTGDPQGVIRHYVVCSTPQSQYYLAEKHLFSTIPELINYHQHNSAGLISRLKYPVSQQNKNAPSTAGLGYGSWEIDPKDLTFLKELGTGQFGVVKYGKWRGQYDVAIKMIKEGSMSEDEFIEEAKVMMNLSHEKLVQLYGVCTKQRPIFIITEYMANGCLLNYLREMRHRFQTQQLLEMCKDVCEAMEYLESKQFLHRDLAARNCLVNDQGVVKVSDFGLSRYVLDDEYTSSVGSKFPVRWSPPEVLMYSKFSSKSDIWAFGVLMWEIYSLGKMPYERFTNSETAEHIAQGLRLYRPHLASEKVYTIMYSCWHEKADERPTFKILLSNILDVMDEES
Chain of Serine/threonine-protein kinase PLK1 (Homo sapiens) (P53350 whole entry): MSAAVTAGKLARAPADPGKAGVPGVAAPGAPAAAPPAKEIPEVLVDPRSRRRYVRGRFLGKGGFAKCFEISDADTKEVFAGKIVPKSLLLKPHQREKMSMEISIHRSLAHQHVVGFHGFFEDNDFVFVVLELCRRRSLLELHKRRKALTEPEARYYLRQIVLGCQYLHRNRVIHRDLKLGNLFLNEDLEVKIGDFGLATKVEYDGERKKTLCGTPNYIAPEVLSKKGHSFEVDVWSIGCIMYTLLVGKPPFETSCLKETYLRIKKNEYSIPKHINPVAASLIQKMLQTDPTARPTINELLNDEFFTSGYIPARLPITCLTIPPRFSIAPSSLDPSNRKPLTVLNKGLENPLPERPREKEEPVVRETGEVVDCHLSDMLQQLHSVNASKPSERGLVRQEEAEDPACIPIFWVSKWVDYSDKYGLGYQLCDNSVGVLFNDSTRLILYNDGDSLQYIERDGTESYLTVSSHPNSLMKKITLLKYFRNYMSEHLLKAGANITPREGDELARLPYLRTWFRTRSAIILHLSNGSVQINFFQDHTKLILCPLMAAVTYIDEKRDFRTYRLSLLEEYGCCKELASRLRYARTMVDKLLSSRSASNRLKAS
Chain of RAC-alpha serine/threonine-protein kinase (Homo sapiens) (P31749 whole entry): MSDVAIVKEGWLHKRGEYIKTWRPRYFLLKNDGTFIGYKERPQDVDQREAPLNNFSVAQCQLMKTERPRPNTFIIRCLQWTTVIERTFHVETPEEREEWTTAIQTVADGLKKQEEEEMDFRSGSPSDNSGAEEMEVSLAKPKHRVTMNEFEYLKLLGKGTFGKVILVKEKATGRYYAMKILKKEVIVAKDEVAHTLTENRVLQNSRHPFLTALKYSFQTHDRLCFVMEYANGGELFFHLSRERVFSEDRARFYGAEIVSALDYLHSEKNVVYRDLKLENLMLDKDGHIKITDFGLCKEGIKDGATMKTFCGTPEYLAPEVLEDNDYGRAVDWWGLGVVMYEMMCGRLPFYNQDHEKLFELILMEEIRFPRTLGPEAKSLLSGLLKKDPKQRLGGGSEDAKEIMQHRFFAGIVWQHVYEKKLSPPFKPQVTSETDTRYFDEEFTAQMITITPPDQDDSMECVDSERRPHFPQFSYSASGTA
Chain of Insulin receptor-related protein (Homo sapiens) (P14616 27-742 limits assumed): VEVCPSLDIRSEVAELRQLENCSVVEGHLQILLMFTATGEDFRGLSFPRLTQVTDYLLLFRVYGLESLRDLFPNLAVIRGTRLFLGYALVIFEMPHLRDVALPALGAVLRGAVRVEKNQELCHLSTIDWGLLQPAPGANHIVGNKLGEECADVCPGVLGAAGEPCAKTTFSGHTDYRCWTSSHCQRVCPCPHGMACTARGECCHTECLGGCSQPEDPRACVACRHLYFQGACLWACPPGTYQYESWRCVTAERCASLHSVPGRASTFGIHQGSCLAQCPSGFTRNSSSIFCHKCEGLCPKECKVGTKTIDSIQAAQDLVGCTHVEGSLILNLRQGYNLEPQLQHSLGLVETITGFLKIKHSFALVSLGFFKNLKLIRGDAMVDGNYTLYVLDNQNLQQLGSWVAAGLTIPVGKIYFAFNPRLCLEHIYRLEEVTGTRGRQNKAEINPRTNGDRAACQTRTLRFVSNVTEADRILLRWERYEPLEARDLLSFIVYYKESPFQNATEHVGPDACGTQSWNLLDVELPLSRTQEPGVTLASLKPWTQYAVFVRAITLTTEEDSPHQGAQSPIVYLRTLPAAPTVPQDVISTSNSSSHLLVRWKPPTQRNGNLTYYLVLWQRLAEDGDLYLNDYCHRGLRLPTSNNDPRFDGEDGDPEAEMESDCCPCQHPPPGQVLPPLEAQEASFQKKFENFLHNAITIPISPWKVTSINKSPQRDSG
Chain of Insulin receptor-related protein (Homo sapiens) (P14616 747-1297 limits assumed): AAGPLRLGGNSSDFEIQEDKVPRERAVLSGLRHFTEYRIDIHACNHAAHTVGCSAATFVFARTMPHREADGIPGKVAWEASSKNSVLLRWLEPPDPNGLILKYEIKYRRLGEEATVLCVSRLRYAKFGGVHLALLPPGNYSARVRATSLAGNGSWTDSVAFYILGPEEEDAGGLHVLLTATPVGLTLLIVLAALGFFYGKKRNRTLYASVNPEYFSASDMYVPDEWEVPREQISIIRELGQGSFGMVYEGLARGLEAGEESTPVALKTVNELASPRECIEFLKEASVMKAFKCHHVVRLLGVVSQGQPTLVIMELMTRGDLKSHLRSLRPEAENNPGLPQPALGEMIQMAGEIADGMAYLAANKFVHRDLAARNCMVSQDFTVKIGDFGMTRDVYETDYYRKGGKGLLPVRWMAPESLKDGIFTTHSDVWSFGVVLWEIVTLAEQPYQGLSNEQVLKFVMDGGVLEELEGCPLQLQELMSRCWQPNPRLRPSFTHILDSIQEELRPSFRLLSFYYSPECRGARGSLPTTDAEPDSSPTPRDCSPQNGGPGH
Chain of Ribosomal protein S6 kinase beta-1 (Homo sapiens) (P23443 whole entry, looked up): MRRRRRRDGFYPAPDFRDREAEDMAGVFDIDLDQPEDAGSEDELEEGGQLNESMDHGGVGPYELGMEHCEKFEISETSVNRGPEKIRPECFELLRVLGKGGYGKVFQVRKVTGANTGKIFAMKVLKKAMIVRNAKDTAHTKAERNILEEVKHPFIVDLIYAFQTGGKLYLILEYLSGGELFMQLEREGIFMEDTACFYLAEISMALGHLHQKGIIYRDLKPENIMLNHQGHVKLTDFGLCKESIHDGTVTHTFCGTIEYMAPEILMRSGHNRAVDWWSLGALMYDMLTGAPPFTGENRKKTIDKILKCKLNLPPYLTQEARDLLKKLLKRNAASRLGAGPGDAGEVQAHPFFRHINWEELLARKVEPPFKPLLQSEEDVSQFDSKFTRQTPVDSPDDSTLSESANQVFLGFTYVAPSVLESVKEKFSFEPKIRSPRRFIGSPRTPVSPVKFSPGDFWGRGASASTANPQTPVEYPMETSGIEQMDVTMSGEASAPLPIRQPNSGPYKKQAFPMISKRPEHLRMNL
Chain of Calcium/calmodulin-dependent protein kinase kinase 2 (Homo sapiens) (Q96RR4 2-588 limits assumed): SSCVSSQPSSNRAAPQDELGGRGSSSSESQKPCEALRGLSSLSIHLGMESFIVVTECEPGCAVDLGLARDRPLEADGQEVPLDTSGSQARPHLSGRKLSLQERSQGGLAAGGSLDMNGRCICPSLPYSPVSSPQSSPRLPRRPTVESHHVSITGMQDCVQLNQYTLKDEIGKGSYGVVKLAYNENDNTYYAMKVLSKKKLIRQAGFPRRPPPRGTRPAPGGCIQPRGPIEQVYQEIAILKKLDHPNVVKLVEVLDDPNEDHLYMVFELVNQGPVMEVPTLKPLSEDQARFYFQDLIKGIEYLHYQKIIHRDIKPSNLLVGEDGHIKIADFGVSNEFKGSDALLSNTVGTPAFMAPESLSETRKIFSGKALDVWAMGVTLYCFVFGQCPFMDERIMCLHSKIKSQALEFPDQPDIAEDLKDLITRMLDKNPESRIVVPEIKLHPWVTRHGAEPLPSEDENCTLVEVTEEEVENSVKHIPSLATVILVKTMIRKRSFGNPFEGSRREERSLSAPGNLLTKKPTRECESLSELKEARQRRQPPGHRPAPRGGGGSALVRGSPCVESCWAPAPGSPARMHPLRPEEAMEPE

`Cc1n[nH]c2ccnc(Nc3ccc4ncsc4c3)c12` showed an inhibition [1] of 35%, an inhibition [2] of 10% and an inhibition [3] of 78%. The inhibition [4] was 36%, the inhibition [5] was 10% and the inhibition [6] was 19%.

With `Cc1n[nH]c2ccnc(OC3CCCCC3)c12` the metabolised at 0.5 h [7] was 37%, the inhibition [1] was 67% and the inhibition [2] was 40%. The inhibition [8] was 72%, the inhibition [3] was 86% and the inhibition [4] was 63%. The inhibition [9] was 35%, the inhibition [10] was 66% and the inhibition [11] was 55%. For the same molecule, the inhibition [12] was 53%, the inhibition [5] was 7% and the inhibition [6] was 78%. For the same molecule, the inhibition [13] was 34%.

`c1cc(-c2n[nH]c3ccnc(OC4CCOCC4)c23)cc(N2CCOCC2)n1` gave a metabolised at 0.5 h [7] of 19%.

In the case of `Cc1n[nH]c2ccnc(Nc3ccccc3F)c12`, the inhibition [1] was 68%, the inhibition [2] was 26% and the inhibition [8] was 36%. It also gave an inhibition [3] of 79%, an inhibition [4] of 26% and an inhibition [9] of 49%. For the same molecule, the inhibition [10] was 77%, the inhibition [11] was 34% and the inhibition [12] was 72%. It also gave an inhibition [5] of 11%, an inhibition [6] of 36% and an inhibition [13] of 25%.

`Cc1n[nH]c2ccnc(NC3CCCCC3)c12` showed a metabolised at 0.5 h [7] of 13%, an inhibition [1] of 46% and an inhibition [2] of 70%. The inhibition [8] was 46%, the inhibition [3] was 86% and the inhibition [4] was 37%. It also gave an inhibition [9] of 29%, an inhibition [10] of 70% and an inhibition [11] of 29%. For the same molecule, the inhibition [12] was 34%, the inhibition [5] was 3% and the inhibition [6] was 28%. It also gave an inhibition [13] of 13%.

Work on `CC(C)n1cc(-c2n[nH]c3ccnc(OC4CCOCC4)c23)cn1` yielded a metabolised at 0.5 h [7] of 20%.
